Reference: ChEMBL document CHEMBL2331097, “Synthesis of 5,7-disubstituted-4-methyl-7H-pyrrolo[2,3-d]pyrimidin-2-amines as microtubule inhibitors” (Bioorg Med Chem, 2013)
Active and inactive are the calls of the source. The rule behind the calls is not given here.

Key:
[1] = Cytotoxicity against mouse JC cells assessed as inhibition of cell survival after 48 hrs by SRB assay; format: functional, cell-based
How it was run: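 JC (CRL-2116) cells kept in RPMI-1640 with L-glutamine, 10% FBS and 50 μg/ml gentamicin at 37 °C, 5% CO₂. Cells were seeded at about 20% confluency and left 24 h to attach, then exposed to a range of concentrations for 48 h. Cells were PBS-washed, fixed in 10% trichloroacetic acid and stained with 0.4% SRB in 1% acetic acid. Dye was dissolved in 10 mM Tris and absorbance read at 570 nm.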

[2] = tested on: JC; test: Modulatory activity at P-gp in mouse JC cells assessed as lowest drug concentration required to increase intracellular [3H]taxol accumulation pretreated for 30 mins prior to [3H]taxol addition measured after 60 mins by liquid scintillation counting analysis; format: cell-based
How it was run: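 JC cells were seeded at about 25% confluency and grown 3–4 days to near confluency. Medium was switched to serum-free, and compounds were preincubated for 30 min at 37 °C. About 0.1 µCi [³H]Taxol (75 Ci/mmol) per well followed, for 60 min at 37 °C. Cells were washed twice with ice-cold PBS and lysed in 1% SDS. Intracellular label was counted by liquid scintillation, and the lowest concentration giving maximal accumulation was recorded.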

[3] = Ratio of compound IC50 to paclitaxel IC50 for mouse JC cells after 48 hrs by SRB assay; format: functional

Row | Compound | IC50 [1] [nM] | LED [2] | Ratio IC50 [3]
1 | COc1ccc(Sc2cn(Cc3ccccc3)c3nc(N)nc(C)c23)cc1 | 10000 | inactive | 
2 | COc1cc(CCc2cn(Cc3cc(OC)c(OC)c(OC)c3)c3nc(N)nc(C)c23)cc(OC)c1OC | 1000 | inactive | 6.6
3 | COc1cc(Cn2cc(Sc3cc(OC)c(OC)c(OC)c3)c3c(C)nc(N)nc32)cc(OC)c1OC | > 100000 | inactive | 
4 | COc1ccccc1Cn1cc(CCc2cc(OC)c(OC)c(OC)c2)c2c(C)nc(N)nc21 | 1000 | 2 µM | 6.6
5 | COc1cc(Cn2cc(CCc3cc(OC)c(OC)c(OC)c3)c3c(C)nc(N)nc32)cc(OC)c1 | 3000 | 1.5 µM | 
6 | Cc1nc(N)nc2c1c(Sc1ccc(Cl)cc1)cn2Cc1ccccc1 | 7500 | inactive | 
7 | COc1ccc(Cn2cc(Sc3ccccc3OC)c3c(C)nc(N)nc32)cc1 | 2500 | inactive | 
8 | COc1ccccc1Cn1cc(Sc2ccccc2OC)c2c(C)nc(N)nc21 | 9000 | inactive | 
